PMC4858174 (Innate immunity, 2015)
No end group written: not given here.

Key:
C3a receptor [1] = assay: C3a-induced degranulation, LAD2 cells; format: cell-based, human; details: LPS 1 and 10 μg/ml, C3a 10 nM, three experiments
Procedure, shortened: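 LAD2 cells (5 × 10^3 per well) in HEPES buffer with 0.1% BSA were pre-treated with buffer or E. coli LPS, then stimulated. Percent β-hexosaminidase release was taken against unstimulated cells lysed in 0.1% Triton X-100. Mean ± SEM, three experiments; two-way ANOVA with Bonferroni.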

C3a receptor [2] = assay: C3a-induced Ca2+ mobilization, LAD2 cells; format: cell-based, human
Procedure, shortened: (§1)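 LAD2 cells, kept in StemPro-34 with 100 ng/ml hSCF, were loaded with indo-1 AM (1 μM) for 30 min at room temperature. They were washed and resuspended in HEPES-buffered saline at 0.2 × 10^6 cells per run. E. coli LPS (serotype R515) was given as a 2 min pre-incubation or premixed with the peptide, followed by C3a. Fluorescence was read at excitation 355 nm and emission 410 nm. Traces are representative of three experiments.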

[3] = system: LAD2 cells endogenously expressing MrgX2; assay: Ca2+ mobilization, LAD2 cells; format: cell-based, human; details: for effect of E. coli-LPS on HDP-induced Ca2+ mobilization (summary): Discussion summary
Procedure, shortened: as §1

macrophages = details: cited from earlier work
[4] = system: untransfected RBL-2H3 cells, which do not express MrgX2; details: no MrgX2; cited from earlier work
[5] = system: untransfected RBL-2H3 cells, which do not express MrgX2; details: no MrgX2; cited from earlier work; remark: listed apart in the source
[6] = system: LAD2 cells endogenously expressing MrgX2; assay: Degranulation; format: cell-based, human; details: for effect of E. coli-LPS on HDP-induced mast cell degranulation (summary): Discussion summary

Substance | effect of E. coli-LPS on C3a-induced degranulation (C3a receptor [1]) | effect of mixture of E. coli-LPS and hBD3 on C3a-induced Ca2+ mobilization (C3a receptor [2]; LPS 1 μg/ml + hBD3 100 nM, then C3a 10 nM) | effect of E. coli-LPS on C3a-induced Ca2+ response (C3a receptor [2]; LPS 1 μg/ml preincubated, C3a 10 nM) | effect of E. coli-LPS on C3a-induced Ca2+ response (LL-37 experiment) (C3a receptor [2]; LPS 10 μg/ml, pre-incubated or mixed with LL-37 1 μM, C3a 10 nM) | effect of E. coli-LPS on HDP-induced Ca2+ mobilization (summary) [3] | effect of premixed E. coli-LPS on hBD3-induced Ca2+ response ([3]; LAD2, LPS 1 μg/ml premixed with hBD3 100 nM) | effect of E. coli-LPS preincubation on hBD3-induced Ca2+ response ([3]; LAD2, LPS 1 μg/ml, 2 min preincubation, hBD3 100 nM) | intracellular Ca2+ response in LAD2 cells ([3]; hBD3 100 nM, not back to basal level even after 5 min) | inhibition of LPS-induced cytokine generation in macrophages, hBD3 (macrophages) | degranulation in untransfected RBL-2H3 cells, earlier work [4] | Ca2+ mobilization in untransfected RBL-2H3 cells, earlier work [5] | effect of E. coli-LPS on HDP-induced mast cell degranulation (summary) [6] | effect of E. coli-LPS on hBD3-induced degranulation ([6]; LAD2, LPS 1 and 10 μg/ml, hBD3 100 nM, mean ± SEM of three experiments) | effect of E. coli-LPS on LL-37-induced Ca2+ mobilization ([3]; LAD2, LPS 10 μg/ml, 2 min pre-incubation or added simultaneously, LL-37 1 μM) | effect of E. coli-LPS on LL-37-induced degranulation ([6]; LAD2, LPS 10 μg/ml, LL-37 1 μM, three experiments)
C3a: anaphylatoxin C3a; native complement C3a from Complement Technology | did not inhibit the response to C3a | not affected | no effect | no effect on the response to C3a |  |  |  |  |  |  |  |  |  |  | 
Human β-defensin3 (GIINTLQKYYCRVRGGRCAVLSCLPKEEQIGKCSTRGRKCCRRKK; not fully specified; ends and bridges not checked; UniProt P81534 23-67, looked up) [hBD3] |  |  |  |  | almost complete inhibition | to the same extent as the 2 min pre-incubation protocol | complete inhibition | sustained intracellular Ca^2+ response | inhibit LPS-induced cytokine generation in macrophages | unresponsive | unresponsive | almost complete inhibition | substantial inhibition |  | 
LL-37: human cathelicidin, host defense peptide |  |  |  |  | almost complete inhibition |  |  |  |  | unresponsive | unresponsive | almost complete inhibition |  | ablated | blocked
